From ChEMBL document CHEMBL4732146, “Nitric oxide-donating and reactive oxygen species-responsive prochelators based on 8-hydroxyquinoline as anticancer agents” (Eur J Med Chem, 2021)
Activity calls are given as the source filed them. The calls are words filed in the database; no cut-off is given here.

How the values were obtained:
SW1990 [1] = test: Cytotoxicity against human SW1990 cells assessed as reduction in cell viability measured after 48 hrs by MTT assay; format: functional, cell-based; conditions: SW1990, 48 h
In short: (§1)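 Cells seeded 6 × 10⁴ per well, cultured 24 h at 37 °C under 5% CO₂, then exposed to compound for 48 h, with or without 50 µM CuCl₂ or FeCl₃ co-incubation. MTT added for 4 h at 37 °C, formazan dissolved in DMSO, A490 read. IC50 reported as mean (SD), n = 3.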

SW1990 [2] = test: Cytotoxicity against human SW1990 cells assessed as reduction in cell viability at 10 to 20 uM measured after 48 hrs in presence of NO scavenger Carboxyl-PTIO by MTT assay; format: functional, cell-based; conditions: dose 10-20 µM
In short: (§2)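 SW1990 cells pretreated 1 h at 37 °C with 20 mM NAC or 50 µM carboxy-PTIO, then treated 48 h with compound at 10 or 20 µM. Percent cell death by MTT (A490). Mean ± SD, n = 3.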

[3] = Metal chelating activity assessed as compound-Cu2+ complex formation by measuring intracellular HO level in human SW1990 cells at 10 uM measured after 1 hr in presence of CuCl2 by HO probe based confocal laser scanning microscopic analysis; format: cell-based
In short: (§3)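 SW1990 cells at 80% confluence were loaded with 20 µM HO· probe at 37 °C for 30 min and rinsed. They then received 50 µM CuCl₂, followed by 10 µM compound for 1 h. For the scavenger arm, 1 mM tempol was given for 30 min before CuCl₂. CLSM imaging at λex 570 / λem 650 nm gave mean intensity; n = 3.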

[4] = Prodrug activation in NO at 100 uM measured after 1 hr by RP-HPLC analysis
In short: (§4)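 Compound (100 µM) incubated at 37 °C for 1 h with one of: ROS species (1 mM), NO solution (1 mM), GSH (200 µM), CuCl₂ (10 µM) or FeCl₃ (10 µM). Percent decomposed was determined by RP-HPLC (ODS column, 0.1% TFA water/methanol gradient, 1 mL/min, 256 nm).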

PANC-1 [5] = test: Cytotoxicity against human PANC-1 cells assessed as reduction in cell viability measured after 48 hrs in presence of FeCl3 by MTT assay; format: functional, cell-based; conditions: PANC-1, 48 h; in short: as §1
PANC-1 [6] = test: Cytotoxicity against human PANC-1 cells assessed as reduction in cell viability measured after 48 hrs by MTT assay; format: functional, cell-based; conditions: PANC-1, 48 h; in short: as §1
SW1990 [7] = test: Cytotoxicity against human SW1990 cells assessed as reduction in cell viability measured after 48 hrs in presence of FeCl3 by MTT assay; format: functional, cell-based; conditions: SW1990, 48 h; in short: as §1
SW1990 [8] = test: Cell cycle arrest in human SW1990 cells assessed as increase in accumulation at G1-phase at 12 uM measured after 24 hrs by propidium iodide staining based flow cytometry; format: functional
In short: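 SW1990 cells seeded 5 × 10⁵ per well, grown 24 h, then treated 24 h. Washed in ice-cold PBS, fixed ≥24 h in ice-cold 70% alcohol, RNase A treated, PI-stained 30 min at 4 °C in the dark. DNA content read by flow cytometry to give cycle distribution. Mean ± SD, n = 3.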

[9] = Stability of compound in pH 5 PBS buffer assessed as parent compound remaining measured after 24 hrs by RP-HPLC analysis; format: physicochemical; conditions: read-out: Stabilty
In short: (§5)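 Compound (1 µM) stirred at 37 °C either in PBS (pH 5.0, 7.4 or 10.0) containing 5% DMSO or in DMEM with 10% FBS. Aliquots were analysed by RP-HPLC (0.1% TFA water/methanol gradient, 256 nm) for remaining intact compound, up to 24 h.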

PANC-1 [10] = test: Cytotoxicity against human PANC-1 cells assessed as reduction in cell viability measured after 48 hrs in presence of CuCl2 by MTT assay; format: functional, cell-based; conditions: PANC-1, 48 h; in short: as §1
SW1990 [11] = test: Cytotoxicity against human SW1990 cells assessed as reduction in cell viability measured after 48 hrs in presence of CuCl2 by MTT assay; format: functional, cell-based; conditions: SW1990, 48 h; in short: as §1
[12] = Metal chelating activity assessed as compound-Cu2+ complex formation by measuring intracellular HO level in human SW1990 cells at 10 uM measured after 1 hr in presence of CuCl2 and HO radical scavenger tempol by HO probe based confocal laser scanning microscopic analysis; format: cell-based; in short: as §3
[13] = Cytotoxicity against human H6C7 cells assessed as reduction in cell viability measured after 48 hrs by MTT assay; format: cell-based; conditions: H6C7, 48 h; in short: as §1
SW1990 [14] = test: Cytotoxicity against human SW1990 cells assessed as reduction in cell viability at 10 to 20 uM measured after 48 hrs in presence of ROS quencher NAC by MTT assay; format: functional, cell-based; conditions: dose 10-20 µM; in short: as §2
SW1990 [15] = test: Induction of apoptosis in human SW1990 cells assessed as increase in Bax-2 expression at 8 to 12 uM measured after 24 hrs by Western blot analysis; format: functional, cell-based; conditions: dose 8-12 µM
In short: (§6)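 SW1990 cells seeded 5 × 10⁵ per well and grown 24 h at 37 °C, then treated 24 h. Lysates quantified by BCA, resolved by SDS-PAGE and transferred to nitrocellulose. Blocked in 5% milk, probed overnight at 4 °C for cleaved caspase-3, cleaved caspase-9, Bax and Bcl-2, then HRP secondary 2 h. ECL detection.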

[16] = Prodrug activation in ClO- at 100 uM measured after 1 hr by RP-HPLC analysis; in short: as §4
[17] = Stability of compound in pH 7.4 PBS buffer assessed as parent compound remaining measured after 24 hrs by RP-HPLC analysis; format: physicochemical; conditions: read-out: Stabilty; in short: as §5
[18] = Drug metabolism in human SW1990 cells assessed as nitric oxide release by measuring increase in 3-nitrotyrosine-containing cytochrome-c expression at 8 to 12 uM measured after 24 hrs by Western blot analysis; format: ADME, cell-based; conditions: sw1990, 24 h
In short: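 SW1990 cells treated 24 h, or pretreated 1 h with carboxyl-PTIO (50 µM) before 24 h treatment. Mitochondrial proteins extracted and lysed (30 µg/lane), run on SDS-PAGE, blotted to PVDF and probed with anti-3-nitrotyrosine antibody. Mean ± SD, n = 3.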

[19] = Drug metabolism in human SW1990 cells assessed as nitric oxide release at 8 to 12 uM measured after 24 hrs by DAF-FM DA probe based flow cytometry; format: ADME, cell-based; conditions: sw1990, 24 h, dose 8-12 µM
In short: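 SW1990 cells at 80% confluence loaded with 5 µM DAF-FM DA for 20 min at 37 °C, rinsed, then incubated with compound. Optional 1 h pretreatment with 50 µM carboxyl-PTIO before 12 µM treatment. Fluorescence read by flow cytometry (ex 495 / em 515 nm). Mean ± SD, n = 3.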

SW1990 [20] = test: Induction of apoptosis in human SW1990 cells assessed as increase in cleaved caspase-9 expression at 8 to 12 uM measured after 24 hrs by Western blot analysis; format: functional, cell-based; conditions: dose 8-12 µM; in short: as §6
[21] = Cytotoxicity against human RWPE2 cells assessed as reduction in cell viability measured after 48 hrs by MTT assay; format: cell-based; conditions: RWPE2, 48 h; in short: as §1
SW1990 [22] = test: Induction of mitochondrial membrane potential loss in human SW1990 cells at 8 to 12 uM measured after 24 hrs by JC1 staining based flow cytometry; format: functional, cell-based; conditions: dose 8-12 µM
In short: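 SW1990 cells seeded at 5 × 10⁵ per well, grown 24 h, then exposed to compound for 24 h. Stained with JC-1 per kit instructions. Flow cytometry gave the percentage of cells with healthy or collapsed mitochondrial membrane potential. Mean ± SD, n = 3.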

O=C(NCCCOc1no[n+]([O-])c1S(=O)(=O)c1ccccc1)c1ccc2cccc(OCc3ccc(B(O)O)cc3)c2n1
IC50 (SW1990 [1]): 8.83 µM | Activity (SW1990 [2]): inactive | Activity [3]: Active | Drug metabolism [4]: Metabolite_Notdetected | IC50 (PANC-1 [5]): 17.6 µM | IC50 (PANC-1 [6]): 10.5 µM | IC50 (SW1990 [7]): 15.4 µM | Activity (SW1990 [8]): Active | remaining at 24 h [9]: > 80% | IC50 (PANC-1 [10]): 1.69 µM | IC50 (SW1990 [11]): 1.2 µM | Activity [12]: inactive | IC50 [13]: > 50 µM | Activity (SW1990 [14]): inactive | Activity (SW1990 [15]): Active | Drug metabolism [16]: Metabolite_Notdetected | remaining at 24 h [17]: > 80% | Drug metabolism [18]: Metabolite_Detected | Drug metabolism [19]: Metabolite_Detected | Activity (SW1990 [20]): Active | IC50 [21]: 35.6 µM | Activity (SW1990 [22]): Active
